Activity calls are given as the source filed them.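 The calls were made as follows, unless noted: active = fluorescence slope after compound addition differing from the mean of all screened samples at 99.7% confidence, in either direction; inactive = the rest.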

The nature of assay [1]: inhibitors of TNFa-induced NFkB p65 translocation, primary screen, imaging, HUVEC, MLSMR starter and 10KST1 sets (AID 438;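 active = inhibition above 20% together with a positive visual image hit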;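 also: compound added about 3h40 before a 20 min TNFalpha stimulation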;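 as to inhibition: signal is the nuclear over cytoplasmic p65 intensity ratio per well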). The settings on record: HUVEC TNFa-induced p65 nuclear translocation; cell count: measured here: nuclei count (cytotoxicity indicator), at 2.08 µM; inhibition: at 2 µM, stronger effect = higher value, 0% TNFa-plus-vehicle, 100% no-TNFa wells.
Assay [2] in a line: inhibitors of E-selectin induction by TNFa, primary screen, imaging, HUVEC, immunofluorescence, MLSMR starter and 10KST1 sets (AID 487;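 active = visually confirmed hit in the image check and inhibition above 20%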;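 as to inhibition: signal is fraction of cell area covered by stained E-selectin grains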;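 as to nuclei count: 100% = median nuclei count of all wells on the same plate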). The settings on record: HUVEC TNFalpha-induced E-selectin immunofluorescence imaging, at 2 µM; inhibition: stronger effect = higher value; nuclei count: measured here: cell number, toxicity.
Assay [3] in a line: DUSP6 inhibitors restoring Erk phosphorylation by chemical complementation, primary imaging in DUSP6-transfected HeLa (AID 609;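 active = compounds giving at least 50% inhibition in the cell-based MKP-3 phosphatase rescue imaging test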;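 as to inhibition: phospho-Erk level distribution per well compared with pooled transfected vehicle control wells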). The settings on record: HeLa MKP-3 transfected, phospho-Erk imaging KS statistic, at 10 µM, cells stimulated with TPA for 15 min.
Assay [4] has as its target Dual specificity protein phosphatase 6 (Homo sapiens) (UniProt Q16828). The assay is described as above. The settings on record: HeLa MKP-3 transfected, phospho-Erk imaging KS statistic; at 10 µM; stronger effect = higher value; cells stimulated with TPA for 15 min.
The target in assay [5] is Voltage-gated potassium channel subunit beta-2 (Rattus norvegicus) (UniProt P62483). In words: KvBeta enzyme negative modulators, primary screen, biochemical, NADPH fluorescence (AID 622;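 active = fluorescence slope higher than the sample average by over 3 SD, cut at about -0.22 in these data, passing the limit was not always enough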;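 also: slope of raw intensity against log time taken from 70 to 1610 s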). The settings on record: recombinant KvBeta, 4-cyanobenzaldehyde reduction, at 10 µM, stronger effect = higher value.
Sequence of Voltage-gated potassium channel subunit beta-2 (Rattus norvegicus) (P62483 whole entry, looked up): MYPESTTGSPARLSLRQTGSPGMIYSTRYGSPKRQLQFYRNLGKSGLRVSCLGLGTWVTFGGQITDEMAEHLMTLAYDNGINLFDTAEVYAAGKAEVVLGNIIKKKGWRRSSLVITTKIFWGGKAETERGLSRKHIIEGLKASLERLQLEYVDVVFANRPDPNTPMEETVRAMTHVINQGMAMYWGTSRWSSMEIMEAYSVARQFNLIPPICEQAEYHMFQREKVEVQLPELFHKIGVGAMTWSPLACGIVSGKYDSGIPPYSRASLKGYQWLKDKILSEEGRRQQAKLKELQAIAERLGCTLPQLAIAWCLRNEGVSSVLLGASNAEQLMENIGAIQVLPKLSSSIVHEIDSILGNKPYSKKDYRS
For assay [6] the target is unchanged. Description: KvBeta positive modulators, primary screen, biochemical, NADPH fluorescence (AID 623;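 active = NADPH fluorescence slope more negative than the mean of all samples by about 3 SD, 99.7% confidence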;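 also: fluorescence intensity change per second fitted from 20 to 320 s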). The settings on record: Recombinant KvBeta, NADPH fluorescence decrease slope, 10 min; at 10 µM; stronger effect = lower value.
In assay [7] the target is Alpha-2C adrenergic receptor (Homo sapiens) (UniProt P18825). Description: modulators of alpha2C/GIRK thallium flux, primary screen, cell-based, HEK293 alpha2C/GIRK1/2 (AID 624).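 Also: slope of fluorescence ratio to pre-addition baseline per second over 15 to 24 s.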 The settings on record: thallium flux BTC fluorescence, at 10 µM, actives lie on both sides.
Sequence of Alpha-2C adrenergic receptor (Homo sapiens) (P18825 whole entry, looked up): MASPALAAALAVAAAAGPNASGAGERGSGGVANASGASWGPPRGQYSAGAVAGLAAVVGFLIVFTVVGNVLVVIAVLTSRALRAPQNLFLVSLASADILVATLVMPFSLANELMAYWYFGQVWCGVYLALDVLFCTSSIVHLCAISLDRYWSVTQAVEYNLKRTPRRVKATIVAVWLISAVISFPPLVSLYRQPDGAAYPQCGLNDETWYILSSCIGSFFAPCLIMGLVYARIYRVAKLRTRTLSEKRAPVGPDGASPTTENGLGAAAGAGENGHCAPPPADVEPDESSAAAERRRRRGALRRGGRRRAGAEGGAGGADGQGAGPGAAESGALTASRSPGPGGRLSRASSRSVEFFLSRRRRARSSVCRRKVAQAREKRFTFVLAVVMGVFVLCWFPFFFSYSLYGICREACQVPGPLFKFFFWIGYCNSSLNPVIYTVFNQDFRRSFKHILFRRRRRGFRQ
Assay [8] is described as follows: inhibitors of larval lipid processing in zebrafish, primary screen, whole organism, PED6 fluorescence, gall bladder and intestine (AID 686;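 active = a full or partial loss of lipid-probe fluorescence in the fish gall bladder, intestine or both, judged by eye; inactive = no fluorescence loss, or compound toxic to the fish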;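 also: larvae 5 to 7 days old with five fish per well; signal comes from phospholipase A2 cleavage of quenched PED6 carried via bile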). The settings on record: Zebrafish larvae PED6 lipid processing, fluorescence scoring; screened at 20 µM (by protocol). The method, boiled down: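 system = live zebrafish larvae aged 5-7 days, whole organism | probe or stimulus = ingested quenched lipid PED6 at 100 nM | doses = 20 µM single dose | timing = overnight exposure | detection = fluorescence microscopy with visual scoring of gall bladder and intestine | read-out = visual per-well fluorescence inhibition score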

The nature of assay [9]: inhibitors of Chlamydomonas gravitaxis, primary screen, whole organism, Chlamydomonas reinhardtii, WT vs cilia-less mutant, absorbance, 96-well (AID 463189;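 active = inhibition at or above 50% relative to wild type and mutant plate controls; inactive = inhibition below 50%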;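 also: 0% = wild type cc124 cells in DMSO and 100% = ciliumless bld1 mutant cells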). Particulars: OD600 absorbance, 2 days, at 10 µM, stronger effect = higher value.
Where [10] appears, read: measured here: cell density z-score.
[11] abbreviates: measured here: nuclear c-Myc green intensity z-score.
Where [12] appears, read: measured here: nuclear pErk red intensity z-score, stronger effect = higher value.

Sequence of Dual specificity protein phosphatase 6 (Homo sapiens) (Q16828 whole entry, looked up): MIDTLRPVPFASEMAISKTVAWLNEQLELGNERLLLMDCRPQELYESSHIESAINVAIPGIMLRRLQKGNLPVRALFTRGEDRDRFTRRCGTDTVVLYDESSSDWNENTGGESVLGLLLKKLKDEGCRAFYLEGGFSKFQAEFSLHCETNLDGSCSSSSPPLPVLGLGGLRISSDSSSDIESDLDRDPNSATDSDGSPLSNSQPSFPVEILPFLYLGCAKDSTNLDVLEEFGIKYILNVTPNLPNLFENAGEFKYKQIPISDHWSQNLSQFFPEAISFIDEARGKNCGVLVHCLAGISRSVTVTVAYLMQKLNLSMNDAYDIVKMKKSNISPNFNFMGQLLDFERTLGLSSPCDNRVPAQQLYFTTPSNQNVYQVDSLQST

A word on the inhibition: it is the drop in the measured response relative to a control, in per cent. For the compound `COc1cccc(OC)c1-c1nn2c(-c3ccccc3Cl)nnc2s1`, the cell count in assay [1] came out at 611. Further, the inhibition was -4.2% (inactive) in assay [1], -50.2% (inactive) in assay [2], -6.06% (inactive) in assay [4] and 101% (active) in assay [9]. Further, in assay [2], the nuclei count was 159%. Also, the figures for the z-score in assay [3] (setting [10]), in [3] (setting [11]) and in assay [3] (setting [12]) were 1.55, -0.0979 and -0.298, respectively. The fluorescence slope in [5] was -0.444 (inactive). In addition, the NADPH fluorescence slope in assay [6] is -0.000105 (inactive). Besides, in [7], the slope was 0.00355 (inactive). Besides, the outcome in assay [8] was inactive.
Regarding `CN(C)c1oc(-c2cccs2)nc1C#N`, in assay [1], the cell count was 443. Also, the inhibition in [1] is -7.1% (inactive); in assay [2], -173% (inactive); in assay [4] it was 6.04% (inactive); in assay [9], 4.07% (inactive). In assay [2], this compound showed a nuclei count of 157%. For the same compound, the z-score in assay [3] (setting [10]) was 1.44; in [3] (setting [11]) it was 1.03; in assay [3] (setting [12]), -0.732. Also, the fluorescence slope in assay [5] is -0.052 (inactive). Besides, the NADPH fluorescence slope in assay [6] was -1.6e-06 (inactive). The slope in [7] is 0.00583 (inactive). In [8], the outcome was inactive.
`CCC1(C)Cc2c(sc3[nH]c(=O)[nH]c(=O)c23)CS1` (stereo unspecified): the cell count in [1] came to 666. The inhibition in assay [1] was -8.2% (inactive); in assay [2], -11.4% (inactive); in [4], 1.75% (inactive); in assay [9], 2.21% (inactive). The nuclei count in assay [2] was determined as 170%. Besides, the results for the z-score in [3] (setting [10]), in assay [3] (setting [11]) and in [3] (setting [12]) were 0.81, -1.43 and -0.857, respectively. Further, in assay [5], the fluorescence slope is -0.519 (inactive). In addition, in assay [6], the NADPH fluorescence slope is -4.7e-05 (inactive). Besides, the slope in assay [7] is 0.00488 (inactive). For the same compound, the compound was classed as inactive in [8].
`COc1ccccc1N1C(=O)C2ON(c3ccccc3)C(c3ccc(N(C)C)cc3)C2C1=O` (stereo unspecified): in assay [1], the cell count came out at 575. Besides, the inhibition in [1] is -8.3% (inactive); in assay [2], -66.7% (inactive); in [4], -15% (inactive); in assay [9], 9.55% (inactive). In assay [2], this compound displayed a nuclei count of 170%. Moreover, the z-score is -2.24 in assay [3] (setting [10]), 0.301 in assay [3] (setting [11]) and 1.93 in [3] (setting [12]). Further, the fluorescence slope in [5] is -0.503 (inactive). In addition, in [6], the NADPH fluorescence slope was -3e-05 (inactive). The slope in assay [7] is 0.00352 (inactive). For the same compound, the call in [8] was inactive.
In the case of `CC1(C)Cc2c(C#N)c(OCC(=O)c3ccc(Cl)cc3)nc(-c3ccoc3)c2CO1`, the cell count in assay [1] stood at 654. Besides, the inhibition in assay [1] is -2.9% (inactive); in assay [2], 20% (inactive); in assay [4], 13.2% (inactive); in [9], 40.4% (inactive). In assay [2], this compound registered a nuclei count of 170%. Also, the z-score was -0.432 in [3] (setting [10]), -0.355 in assay [3] (setting [11]) and 0.479 in assay [3] (setting [12]). The fluorescence slope in assay [5] was -0.487 (inactive). The NADPH fluorescence slope in assay [6] is -4.2e-05 (inactive). The slope in assay [7] was 0.00736 (inactive). In addition, the compound was called inactive in [8].
With `CC(C)(C)C1=Nn2c(nnc2-c2ccco2)SC1`, the cell count in [1] stood at 663. Also, the inhibition is -3.7% (inactive) in assay [1], -70.4% (inactive) in assay [2], -6.06% (inactive) in assay [4] and -3.69% (inactive) in assay [9]. In addition, the nuclei count in assay [2] turned out to be 165%. Further, the figures for the z-score in assay [3] (setting [10]), in assay [3] (setting [11]) and in assay [3] (setting [12]) were -0.164, 0.534 and -0.139, respectively. Further, the fluorescence slope in assay [5] was -0.423 (inactive). The NADPH fluorescence slope in [6] was -0.000133 (inactive). The slope in assay [7] was 0.00705 (inactive). The compound was called inactive in assay [8].
For the compound `CCOC(=O)CC(=O)CSc1nc2c(cc1C#N)CCCCC2`, the cell count in [1] worked out at 510. For the same compound, the inhibition in [1] was -8.3% (inactive); in [2] it was -29.1% (inactive); in assay [4], 6.51% (inactive); in assay [9], 12.7% (inactive). In assay [2], the nuclei count is 114%. Further, the z-score was -0.0989 in assay [3] (setting [10]), -0.82 in assay [3] (setting [11]) and 0.239 in assay [3] (setting [12]). Further, the fluorescence slope in [5] is -0.342 (inactive). Further, in assay [6], the NADPH fluorescence slope was -3e-05 (inactive). Also, in assay [7], the slope is 0.00873 (inactive). For the same compound, the call in assay [8] was inactive.

Values taken from PubChem BioAssay.
